From PubChem
KCNK3 inh = human KCNK3 channel inhibition, primary screen | CHO-KCNK3 thallium flux, FluxOR fluorescence; hits give low values | B-score at 10 µM | 340,000 compounds, 0.84% hits | AID 602410;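 active means B-score under library mean minus 4 SD, starting fluorescence ratio at most library mean plus 5 SD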;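 further: more negative B-score means stronger inhibition of thallium flux through KCNK3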
hERG rescue = compounds protecting human hERG from proarrhythmic drug block. Q12809. CHO-hERG, FluxOR thallium flux, dofetilide IC70 present. activation (rescue from dofetilide block), less the hit threshold, % at 10 µM. 310,000 compounds, 0.51% hits. AID 1511;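 active means activation above the mean of controls blocked by dofetilide plus 5 SD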;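 further: thallium influx through hERG after potassium depolarization seen as dye fluorescence rise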
Kir21 inh = blocks the mouse Kir2.1 inward-rectifier potassium channel; HEK293-Kir2.1, FluxOR thallium flux fluorescence; hits give low values; B-score at 10 µM; 310,000 compounds, 0.85% hits;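 active means fluorescence ratio B-score at or below minus 3 SD of library scores, with starting-brightness B-score within 2 SD, cut at about -4.2 in these data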;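 further: channel flux triggered by added potassium and thallium sulfate stimulus; B-score of peak minus minimum fluorescence over baseline after thallium stimulus; more negative B-score means stronger Kir2.1 block with less thallium influx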
Target sequence (P35561 whole entry, looked up): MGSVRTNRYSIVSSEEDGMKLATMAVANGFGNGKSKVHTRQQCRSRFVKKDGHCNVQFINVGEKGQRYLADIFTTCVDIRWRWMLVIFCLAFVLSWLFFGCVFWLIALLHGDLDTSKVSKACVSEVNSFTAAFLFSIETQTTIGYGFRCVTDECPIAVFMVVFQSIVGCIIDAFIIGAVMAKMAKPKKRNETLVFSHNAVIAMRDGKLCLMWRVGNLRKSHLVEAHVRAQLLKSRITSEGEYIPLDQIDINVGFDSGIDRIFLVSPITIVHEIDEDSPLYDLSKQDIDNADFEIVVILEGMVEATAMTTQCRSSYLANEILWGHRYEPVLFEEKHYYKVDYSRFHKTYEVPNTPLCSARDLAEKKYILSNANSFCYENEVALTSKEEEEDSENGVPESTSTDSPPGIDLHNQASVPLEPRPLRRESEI
KCNQ1 pot = potentiators or activators of human KCNQ1 potassium channel. P51787. CHO-K1 KCNQ1, thallium flux FluxOR fluorescence; hits give high values. B-score at 10 µM. 310,000 compounds, 0.35% hits. AID 2648;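 active means fluorescence ratio B-score, a plate-corrected score, at least three library SD, with initial intensity B-score within 5 SD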
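Assay system: CHO-K1 cells stably expressing KCNQ1. Medium: assay buffer for compound exposure, DMSO matched across wells. Timing: 37 °C overnight plating, 90-min dark dye load, 20-min compound pretreatment. Signal: kinetic FluxOR fluorescence, 10 s baseline plus 110 s post-stimulus.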
KCNQ1 inh = human KCNQ1 channel inhibition; P51787; CHO-K1 KCNQ1, FluxOR thallium flux fluorescence; hits give high values; B-score at 10 µM; 310,000 compounds, 1.3% hits;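 active means compounds whose thallium flux B-score, printed positive for inhibition, exceeds three library SD while starting fluorescence stays within three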;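 further: channel opened by potassium depolarization with thallium stimulus after 20 min compound exposure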
KCNK9 block = blocks the human KCNK9 two-pore domain potassium channel; AID 488922; 310,000 compounds, 1.2% hits; HEK293 KCNK9, FluxOR thallium flux fluorescence; hits give low values; B-score at 10 µM; Q9NPC2;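 active means ratio B-score over 3 SD below the library mean, with starting fluorescence within 5 SD of its mean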;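 further: negative B-score means less thallium flux so channel inhibition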
KCNQ1 inh valid = reconfirmed blocker of the human KCNQ1 potassium channel | shares compounds with KCNQ1 inh | KCNQ1 cell line, FluxOR thallium flux fluorescence | inhibition, % at 10 µM | 1,600 compounds, 93% hits | AID 588353;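 active means primary screen active, with duplicate mean exceeding buffer control mean plus 3 SD of buffer wells, cut at about 28% in these data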;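 further: 0% = buffer control ratio and 100% = XE991 inhibitor control ratio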
CHO KCNQ1 ctr = KCNQ1 inhibitor counter-screen hit in parental CHO cells. fluorescence ratio (Tl flux) at 10 µM. AID 588366. 1,600 compounds, 21% hits. shares compounds with KCNQ1 inh. parental CHO-K1, FluxOR thallium flux fluorescence ratio; hits give low values; zero means no signal rise above baseline;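 active means mean of duplicate thallium-flux fluorescence ratios in parental host cells more than 5 SD below the buffer control mean, cut at about 0.38 in these data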;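 further: ratio is peak minus minimum fluorescence divided by baseline fluorescence; actives read low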
KCNQ1 APC inh = confirmation of human KCNQ1 potassium channel inhibitors by electrophysiology | shares compounds with KCNQ1 inh | KCNQ1-CHO cells, automated patch clamp current | calls only at 10 µM | 490 compounds, 20% hits | AID 624120;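 active means KCNQ1 current drop exceeding 3 SD of negative control wells, seen in both duplicate runs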;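 further: steady state current during a 2 s step from -80 to +40 mV; negative values mean current inhibition and positive values mean potentiation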
KCNQ2 spec = KCNQ1 inhibitor that also blocks rat KCNQ2 channel. inhibition, % at 10 µM. AID 651746. shares compounds with KCNQ1 inh. 1,600 compounds, 71% hits. KCNQ2 cells, FluxOR thallium flux fluorescence;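 active means mean percent inhibition of the KCNQ2 thallium signal more than 5 SD above the buffer-only control wells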;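 further: KCNQ2 expressed in CHO cells; 0% = buffer control wells and 100% = XE-991 inhibitor control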
KCNQ1-KCNE1 inh = selectivity of KCNQ1 inhibitors: inhibition of human KCNQ1/KCNE1 channel; 1,600 compounds, 77% hits; shares compounds with KCNQ1 inh; KCNQ1/KCNE1 cells, FluxOR thallium flux fluorescence; inhibition, % at 10 µM;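 active means mean percent inhibition of duplicate wells above the buffer-only control mean plus 3 SD of those controls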;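 further: 0% = buffer only wells and 100% = XE-991 inhibitor control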
Starred values were filed as active, the others as inactive; i = inactive; x = no result shown; + = active, no number. This is a sample that favours compounds with a hit; in the whole collection about 3.7% have one here.

SMILES	KCNK3 inh	hERG rescue	Kir21 inh	KCNQ1 pot	KCNQ1 inh	KCNK9 block	KCNQ1 inh valid	CHO KCNQ1 ctr	KCNQ2 spec	KCNQ1-KCNE1 inh	others
CC1(C)Cc2ccccc2-c2nc(-c3ccccc3)oc(=O)c21	i	-14	-1	i	10*	i	102*	0.44	99%*	130%*
Cc1cccnc1CCNC(=O)c1ccc(OC2CCN(Cc3ccccn3)CC2)cc1	i	-11	-1.1	i	i	i	x	x	x	x
OCC[C@H]1C[C@@H](O)[C@H](O)[C@]2(OCc3ccccc32)O1	i	x	x	x	x	x	x	x	x	x
O=C(Nc1ccc(OC(F)(F)F)cc1)Oc1ccccc1N1CCCCC1	i	-19	-0.99	i	9*	i	82*	0.48	i	40%*
Cc1ccc(N(C(=O)c2ccco2)C(C(=O)NC2CCCC2)c2ccco2)c(C)c1 (stereo not drawn)	i	-9	-0.88	i	7*	i	82*	0.44	76%*	61%*
O=C(NC(NC1CCS(=O)(=O)C1)C(Cl)(Cl)Cl)c1ccc(Br)cc1 (stereo not drawn)	i	-14	0	i	10*	i	64*	0.51	88%*	36%*
Cc1ccc(S(=O)(=O)c2c(N)n(CCC(C)C)c3nc4ccccc4nc23)cc1	i	-12	1.6	i	15*	i	75*	0.42	i	97%*
Brc1ccc(COc2ncnc3ccccc23)cc1	i	-9	0.68	i	9*	i	0	0.44	68%*	42%*
O=C(Nc1ccc(Cl)c(S(=O)(=O)N2CCOCC2)c1)c1ccccn1	i	-8	0.49	i	i	i	x	x	x	x
CC(=O)Nc1ccc(NC(=O)Nc2ccc3c(c2)N(C)C(=O)CS3)cc1	i	-6	1.2	i	i	i	x	x	x	x
COc1cccc(NC(=O)CSc2ccc3nnc(-c4ccccn4)n3n2)c1	i	-4	-0.43	i	i	i	x	x	x	x
Clc1ccc(CN=C(Nc2ccccc2)NC2CCCCC2)cc1	i	-8	-5.2*	i	8*	i	48*	0.46	i	38%*
O=C(NN1C(=O)C2C3c4ccccc4C(c4ccccc43)[C@@H]2C1=O)c1ccccc1 (stereo partly drawn)	i	1	-0.57	i	i	i	x	x	x	x
CN(C(=O)c1ccc2c(=O)n3c(nc2c1)CCCCC3)c1cccc(Cl)c1	i	-11	-1.1	i	i	i	x	x	x	x
Cc1cc(C(=O)OCC(=O)NCCCN2CCCC2=O)c2ccccc2n1	i	-9	0.04	i	11*	i	0	0.51	i	73%*
COc1cccc(NC(=O)c2nc(S(C)(=O)=O)ncc2Cl)c1	i	-7	-6.3*	i	7*	i	0	0.43	i	52%*
CCn1c(=O)c(CCC(=O)N2CCN(c3ccccn3)CC2)c(C)c2c(C)nn(-c3ccccc3)c21	i	-10	0	i	7*	i	48*	0.44	93%*	80%*
Cc1ccc(S(=O)(=O)N2CCN(C(=O)c3cc(-c4cccs4)nn3-c3ccccc3)CC2)cc1	i	-11	1.3e-15	i	i	i	x	x	x	x
CCC(C)Nc1nc(OC(C(F)(F)F)C(F)(F)F)nc(OC(C(F)(F)F)C(F)(F)F)n1 (stereo not drawn)	i	-5	0.22	i	7*	i	92*	0.4	102%*	90%*
O=C(NCCCn1ccnc1)c1cc2cc([N+](=O)[O-])ccc2oc1=O	i	-5	-0.03	i	i	i	x	x	x	x
Cn1c(CCN2CCCCC2)nc2cc(NS(=O)(=O)c3ccc(Cl)cc3)ccc21	i	-19	-2.7	i	8*	i	0	0.56	i	58%*
Cc1cccc(N2C(=O)c3cccc4c(N)ccc(c34)C2=O)c1	i	-51	-18	i	23*	i	+	0.0085*	i	i
Cc1ccc(N(CC(=O)N/N=C/c2cc(C)n(-c3ccccc3C)c2C)S(C)(=O)=O)cc1	i	-7	0	i	i	i	x	x	x	x
O=C(Nc1cc(Cl)ccc1N1CCOCC1)c1ccc2c(c1)OCCO2	i	-6	-0.17	i	12*	i	68*	0.46	83%*	52%*
Cc1cccc(-c2cc(C(=O)Nc3ccc4c(c3)OCCO4)c3ccccc3n2)c1	i	-10	0.77	i	9*	i	78*	0.39	116%*	93%*
SMILES	KCNK3 inh	hERG rescue	Kir21 inh	KCNQ1 pot	KCNQ1 inh	KCNK9 block	KCNQ1 inh valid	CHO KCNQ1 ctr	KCNQ2 spec	KCNQ1-KCNE1 inh	others
CC(=O)Nc1ccc(C(=O)COC(=O)C2CC2C)c(F)c1 (stereo not drawn)	i	x	x	x	x	x	x	x	x	x
O=C(CSc1nnnn1C1CC1)N1CCN(Cc2ccccc2F)CC1	i	x	x	x	x	x	x	x	x	x
N#C/C(=C\c1coc2ccc(O)cc2c1=O)C(=O)Nc1nc2ccccc2s1	i	-25	-14	i	26*	i	+	0.13*	i	i
Cc1[nH]n(-c2ccccc2)c(=O)c1N=Nc1ccccc1	i	-10	-0.45	i	i	i	x	x	x	x
CCOC(=O)C1=C(CSc2nc3c(cc2C#N)CN(C)CC3)OC(N)=C(C#N)C1c1ccncc1 (stereo not drawn)	i	-13	-0.59	i	i	i	x	x	x	x
COC(=O)C(Cc1ccccc1)NCC(=O)Nc1cccc(Cl)c1C (stereo not drawn)	i	-12	0.09	i	i	i	x	x	x	x
O=C(Nc1ccccc1)Nc1cccc(Cl)c1	i	-13	-0.77	i	13*	i	86*	0.51	72%*	i
COC(=O)c1ccc(OC)c(CSc2nnc(COc3ccc(OC)cc3)o2)c1	i	-14	-1.8	i	i	i	x	x	x	x
Cc1ccc(-c2nnc(N3CCC(C)CC3)c3ccccc23)cc1C	i	-34	0.95	i	12*	i	164*	0.31*	114%*	+
c1ccc(CN2CCN(c3nc(-c4ccccn4)nc4ccccc34)CC2)cc1	i	-6	-0.91	i	i	i	x	x	x	x
Cc1cccc(C)c1N1C(=O)CCC(C)(C)C1=O	i	-2	2.1	i	i	i	x	x	x	x
CCCOc1ccc(Br)cc1CSC(=N)N	i	-16	-8.2*	i	9*	i	100*	0.46	78%*	46%*	KCNQ1 APC inh=+
